# How the values were obtained:
# Pseudomonas aeruginosa [1] = test: Antimicrobial activity against Pseudomonas aeruginosa isolate OC14552 by broth microdilution method; assay type: functional
# Method in brief: (§1)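 Clinical P. aeruginosa isolates, baseline and posttreatment, collected in ceftobiprole phase III clinical trials. MICs were measured by CLSI broth microdilution.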
# Pseudomonas aeruginosa [2] = test: Antimicrobial activity against Pseudomonas aeruginosa isolate OC14551 harboring plasmid JAK16 expressing mexXY gene by broth microdilution method; assay type: functional
# Method in brief: (§2)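 CLSI broth microdilution MIC on P. aeruginosa transformants. Plasmids (control vector pJAK16, pMexXY or cloned mexZ repressor; 200 ng) were electroporated into fresh electrocompetent cells, and transformants were selected on Mueller-Hinton plates with chloramphenicol 200 or 400 μg/ml. Cultures were kept in chloramphenicol 200 μg/ml to maintain the plasmid, with 1 mM IPTG to induce the cloned gene.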
# Pseudomonas aeruginosa [3] = test: Antimicrobial activity against Pseudomonas aeruginosa isolate OC17349 after end of treatment by broth microdilution method; assay type: functional; method in brief: as §1
# Pseudomonas aeruginosa [4] = test: Antimicrobial activity against Pseudomonas aeruginosa isolate OC14551 by broth microdilution method; assay type: functional; method in brief: as §1
# Pseudomonas aeruginosa [5] = test: Antimicrobial activity against Pseudomonas aeruginosa isolate OC16830 by broth microdilution method; assay type: functional; method in brief: as §1
# Pseudomonas aeruginosa [6] = test: Antimicrobial activity against Pseudomonas aeruginosa isolate OC16827 on day 14 by broth microdilution method; assay type: functional; conditions: isolate OC16827, 336 h; method in brief: as §1
# Pseudomonas aeruginosa [7] = test: Antimicrobial activity against Pseudomonas aeruginosa isolate OC16827 after end of treatment by broth microdilution method; assay type: functional; method in brief: as §1
# Pseudomonas aeruginosa [8] = test: Antimicrobial activity against Pseudomonas aeruginosa isolate OC16830 harboring plasmid MexZ expressing mexXY gene by broth microdilution method
# Pseudomonas aeruginosa [9] = test: Antimicrobial activity against Pseudomonas aeruginosa isolate OC14805 after 7 to 14 days by broth microdilution method; assay type: functional; method in brief: as §1
# Pseudomonas aeruginosa [10] = test: Antimicrobial activity against Pseudomonas aeruginosa isolate OC16827 harboring plasmid JAK16 expressing mexXY gene by broth microdilution method; assay type: functional; method in brief: as §2
# Pseudomonas aeruginosa [11] = test: Antimicrobial activity against Pseudomonas aeruginosa isolate OC17355 harboring plasmid JAK16 expressing mexXY gene by broth microdilution method; assay type: functional; method in brief: as §2
# Pseudomonas aeruginosa [12] = test: Antimicrobial activity against Pseudomonas aeruginosa isolate OC17355 by broth microdilution method; assay type: functional; method in brief: as §1
# Pseudomonas aeruginosa [13] = test: Antimicrobial activity against Pseudomonas aeruginosa isolate OC16827 harboring plasmid MexXY expressing mexXY gene by broth microdilution method; assay type: functional; method in brief: as §2
# Pseudomonas aeruginosa [14] = test: Antimicrobial activity against Pseudomonas aeruginosa isolate OC17349 after 7 to 14 days by broth microdilution method; assay type: functional; method in brief: as §1
# Pseudomonas aeruginosa [15] = test: Antimicrobial activity against Pseudomonas aeruginosa isolate OC14805 by broth microdilution method; assay type: functional; method in brief: as §1
# Pseudomonas aeruginosa [16] = test: Antimicrobial activity against Pseudomonas aeruginosa isolate OC14805 after > 14 days by broth microdilution method; assay type: functional; conditions: isolate OC14805, 336 h; method in brief: as §1
# Pseudomonas aeruginosa [17] = test: Antimicrobial activity against Pseudomonas aeruginosa isolate OC17349 on day 4 by broth microdilution method; assay type: functional; conditions: isolate OC17349, 96 h; method in brief: as §1
# Pseudomonas aeruginosa [18] = test: Antimicrobial activity against Pseudomonas aeruginosa isolate OC16827 harboring plasmid MexZ expressing mexXY gene by broth microdilution method
# Pseudomonas aeruginosa [19] = test: Antimicrobial activity against Pseudomonas aeruginosa isolate OC14552 on day 4 by broth microdilution method; assay type: functional; conditions: isolate OC14552, 96 h; method in brief: as §1
# Pseudomonas aeruginosa [20] = test: Antimicrobial activity against Pseudomonas aeruginosa isolate OC14805 on day 4 by broth microdilution method; assay type: functional; conditions: isolate OC14805, 96 h; method in brief: as §1
# Pseudomonas aeruginosa [21] = test: Antimicrobial activity against Pseudomonas aeruginosa PAO1 harboring plasmid MexZ expressing mexXY gene by broth microdilution method; assay type: functional; method in brief: as §2
# Pseudomonas aeruginosa [22] = test: Antimicrobial activity against Pseudomonas aeruginosa isolate OC17355 harboring plasmid MexZ expressing mexXY gene by broth microdilution method; assay type: functional; method in brief: as §2
# Pseudomonas aeruginosa [23] = test: Antimicrobial activity against Pseudomonas aeruginosa isolate OC14551 on day 8 by broth microdilution method; conditions: isolate OC14551, 192 h
# Pseudomonas aeruginosa [24] = test: Antimicrobial activity against Pseudomonas aeruginosa isolate OC14812 harboring plasmid JAK16 expressing mexXY gene by broth microdilution method; assay type: functional; method in brief: as §2
# Pseudomonas aeruginosa [25] = test: Antimicrobial activity against Pseudomonas aeruginosa isolate OC16830 harboring plasmid JAK16 expressing mexXY gene by broth microdilution method; assay type: functional; method in brief: as §2
# Pseudomonas aeruginosa [26] = test: Antimicrobial activity against Pseudomonas aeruginosa isolate OC14812 harboring plasmid MexZ expressing mexXY gene by broth microdilution method; assay type: functional; method in brief: as §2
# Pseudomonas aeruginosa [27] = test: Antimicrobial activity against Pseudomonas aeruginosa PAO1 harboring plasmid JAK16 expressing mexXY gene by broth microdilution method; assay type: functional; method in brief: as §2
# Pseudomonas aeruginosa [28] = test: Antimicrobial activity against Pseudomonas aeruginosa PAO1 harboring plasmid MexXY expressing mexXY gene by broth microdilution method; assay type: functional; method in brief: as §2
# Pseudomonas aeruginosa [29] = test: Antimicrobial activity against Pseudomonas aeruginosa isolate OC14551 harboring plasmid MexZ expressing mexXY gene by broth microdilution method; assay type: functional; method in brief: as §2
# Pseudomonas aeruginosa [30] = test: Antimicrobial activity against Pseudomonas aeruginosa isolate OC14812 by broth microdilution method; assay type: functional; method in brief: as §1
# Pseudomonas aeruginosa [31] = test: Antimicrobial activity against Pseudomonas aeruginosa isolate OC17349 by broth microdilution method; assay type: functional; method in brief: as §1
# Pseudomonas aeruginosa [32] = test: Antimicrobial activity against Pseudomonas aeruginosa isolate OC16827 by broth microdilution method; assay type: functional; method in brief: as §1
Molecule,MIC (Pseudomonas aeruginosa [1]) [µg/mL],MIC (Pseudomonas aeruginosa [2]) [µg/mL],MIC (Pseudomonas aeruginosa [4]) [µg/mL],MIC (Pseudomonas aeruginosa [5]) [µg/mL],MIC (Pseudomonas aeruginosa [8]) [µg/mL],MIC (Pseudomonas aeruginosa [10]) [µg/mL],MIC (Pseudomonas aeruginosa [11]) [µg/mL],MIC (Pseudomonas aeruginosa [12]) [µg/mL],MIC (Pseudomonas aeruginosa [15]) [µg/mL],MIC (Pseudomonas aeruginosa [18]) [µg/mL],MIC (Pseudomonas aeruginosa [21]) [µg/mL],MIC (Pseudomonas aeruginosa [22]) [µg/mL],MIC (Pseudomonas aeruginosa [24]) [µg/mL],MIC (Pseudomonas aeruginosa [25]) [µg/mL],MIC (Pseudomonas aeruginosa [26]) [µg/mL],MIC (Pseudomonas aeruginosa [27]) [µg/mL],MIC (Pseudomonas aeruginosa [28]) [µg/mL],MIC (Pseudomonas aeruginosa [29]) [µg/mL],MIC (Pseudomonas aeruginosa [30]) [µg/mL],MIC (Pseudomonas aeruginosa [31]) [µg/mL],other results
Nc1nc(/C(=N/O)C(=O)N[C@@H]2C(=O)N3C(C(=O)O)=C(/C=C4\CCN([C@@H]5CCNC5)C4=O)CS[C@H]23)ns1 [CEFTOBIPROLE],4,16,16,16,1,4,8,16,2,1,1,2,16,16,2,4,32,4,16,4,MIC (Pseudomonas aeruginosa [3]): 16 µg/mL; MIC (Pseudomonas aeruginosa [6]): 16 µg/mL; MIC (Pseudomonas aeruginosa [7]): 16 µg/mL; MIC (Pseudomonas aeruginosa [9]): 16 µg/mL; MIC (Pseudomonas aeruginosa [13]): 16 µg/mL; MIC (Pseudomonas aeruginosa [14]): 16 µg/mL; MIC (Pseudomonas aeruginosa [16]): 16 µg/mL; MIC (Pseudomonas aeruginosa [17]): 16 µg/mL; MIC (Pseudomonas aeruginosa [19]): 4 µg/mL; MIC (Pseudomonas aeruginosa [20]): 4 µg/mL; MIC (Pseudomonas aeruginosa [23]): 16 µg/mL; MIC (Pseudomonas aeruginosa [32]): 4 µg/mL
CO/N=C(\C(=O)N[C@@H]1C(=O)N2C(C(=O)[O-])=C(C[N+]3(C)CCCC3)CS[C@H]12)c1csc(N)n1,4,16,8,8,4,2,8,8,2,2,1,2,8,8,2,2,8,4,8,4,MIC (Pseudomonas aeruginosa [13]): 8 µg/mL; MIC (Pseudomonas aeruginosa [32]): 2 µg/mL
CC(C)(O/N=C(\C(=O)N[C@@H]1C(=O)N2C(C(=O)[O-])=C(C[n+]3ccccc3)CS[C@H]12)c1csc(N)n1)C(=O)O [CEFTAZIDIME],4,4,4,2,2,2,4,4,2,2,1,4,4,2,4,2,1,4,4,4,MIC (Pseudomonas aeruginosa [13]): 2 µg/mL; MIC (Pseudomonas aeruginosa [32]): 2 µg/mL
O=C(O)c1cn(C2CC2)c2cc(N3CCNCC3)c(F)cc2c1=O [CIPROFLOXACIN],0.12,,,,0.12,,4,4,,0.12,0.12,1,1,,,,1,,1,4,
GENTAMICIN,4,8,4,8,,4,16,4,2,,0.25,0.25,8,8,2,4,,4,8,4,MIC (Pseudomonas aeruginosa [32]): 4 µg/mL

# From ChEMBL document CHEMBL1649517, “Effect of MexXY overexpression on ceftobiprole susceptibility in Pseudomonas aeruginosa” (2009)
